Measured values from different studies.
Protocols differ between the studies behind these lines.
LRRK2 G2019S: Leucine-rich repeat serine/threonine-protein kinase 2 (LRRK2, Homo sapiens, UniProt Q5S007, G2019S)
LRRK2: Leucine-rich repeat serine/threonine-protein kinase 2 (LRRK2, Homo sapiens, UniProt Q5S007)

The inhibition of C=CC(=O)N1CCC([C@@H]2CCNc3c(C(N)=O)c(-c4ccc(Oc5ccccc5)cc4)nn32)CC1 is reported as 0% (LRRK2 G2019S; enzyme activity; inhibitor; 1 µM).
The remaining signal of C[C@H]1CC[C@H](n2c3cnccc3c3cnc(Nc4ccc5c(n4)CCN(C(=O)CO)C5)nc32)CC1 is reported as 28% (LRRK2; cell-free assay; 1 µM).
The remaining binding of C[C@]1(O)CCCN(c2nc(Nc3ccc(S(=O)(=O)N[C@H]4CC[C@H](CN5CCN(c6ccc(C7CCC(=O)NC7=O)cc6F)CC5)CC4)cc3F)ncc2C(F)(F)F)C1 (stereo partly drawn) is reported as 97% (LRRK2; binding; competition with immobilised ligand; 1 µM).
CCCCC(=O)Nc1ccc(-c2ccc3ncn(CCC)c(=O)c3c2)cn1 gave a remaining binding of 100% (LRRK2 G2019S; binding; competition with immobilised ligand; 0.5 µM).
Cc1cc(S(=O)(=O)N[C@H]2CC[C@H](CN3CCN(c4ccc(C5CCC(=O)NC5=O)cc4F)CC3)CC2)ccc1Nc1ncc(C(F)(F)F)c(N2CCC[C@](C)(O)C2)n1 (stereo partly drawn) gave a remaining binding of 6.6% (LRRK2; binding; competition with immobilised ligand; 1 µM).
For COc1ccc2[nH]c3c4[nH]c5ccc(OC)cc5c4c4c(c3c2c1)C(=O)NC4=O, the remaining binding was 2.6% (LRRK2 G2019S; binding; 1 µM).
C[C@]1(O)CCCN(c2nc(Nc3ccc(S(=O)(=O)N[C@H]4CC[C@H](CN5CCN(c6ccc(C7CCC(=O)NC7=O)cc6F)CC5)CC4)cc3Cl)ncc2C(F)(F)F)C1 (stereo partly drawn) gave a remaining binding of 21% (LRRK2; binding; competition with immobilised ligand; 1 µM).
For CN1CCN(C(=O)c2ccc(NC(=O)Nc3ccc(N(C)c4ccnc(Nc5ccc(CS(C)(=O)=O)cc5)n4)cc3)cc2)CC1, the remaining binding was 71% (LRRK2 G2019S; binding; 1 µM).
For C1=C/COCc2cc(ccc2OCCN2CCCC2)Nc2nccc(n2)-c2cccc(c2)COC/1, the remaining binding was 100% (LRRK2; binding; 0.1 µM).
For C=CC(=O)N1CCC[C@@H](n2nc(-c3ccc(Oc4ccccc4)cc3)c3c(N)ncnc32)C1, the inhibition was 23% (LRRK2 G2019S; enzyme activity; inhibitor; 1 µM).
With Cc1ccc(NC(=O)c2ccnc(C(F)(F)F)c2)cc1-c1cc(OCCO)nc(N2CCOCC2)c1 the remaining binding was 100% (LRRK2 G2019S; binding; 1 µM).
The remaining binding of CNS(=O)(=O)c1ccc(Nc2ncc(C(F)(F)F)c(N3CCC[C@](C)(O)C3)n2)c(C)c1 is reported as 13% (LRRK2 G2019S; binding; competition with immobilised ligand; 1 µM).
